Measurements collected from several papers.
Compare with care: the assays were run in different laboratories.
Target: Proto-oncogene tyrosine-protein kinase ROS (ROS1, Homo sapiens, UniProt P08922)

CC1=C(C#N)[C@@H](c2ccc3[nH]nc(C)c3c2)C(C#N)=C(c2ccc(Cl)cc2)N1 — remaining binding (cell-free assay, competition with immobilised ligand; 1 µM): 100%
O=C(c1ccc(Nc2ncc(Cl)c(-c3cc4ccccc4s3)n2)cc1)N1CCC(N2CCCC2)CC1 — remaining binding (binding, competition with immobilised ligand; 1 µM): 31%
N[C@@H]1CCN(c2nccc(-c3cnn4ncccc34)n2)C1 — remaining binding (binding; 1 µM): 72%
CC(=O)C1=C(C)N(c2cccc(C(F)(F)F)c2)C(=O)N[C@@H]1c1ccc(C#N)nc1 — remaining binding (cell-free assay, competition with immobilised ligand; 1 µM): 100%
CN(CCCC(F)(F)F)c1nccc(-c2cnn3ncccc23)n1 — remaining binding (binding; 1 µM): 79%
O=C(Nc1c[nH]nc1C(=O)NC1CCNCC1)c1cc(F)cc(F)c1 — remaining binding (binding, competition with immobilised ligand; 1 µM): 100%
O=C(c1ccc(Nc2nccc(-c3cc4ccccc4s3)n2)cc1)N1CCC(N2CCCC2)CC1 — remaining binding (binding, competition with immobilised ligand; 1 µM): 65%
Nc1ncc2c(n1)-c1c([nH]c3ccc(C#CC4CC4)cc13)CCCC2 — remaining binding (binding, competition with immobilised ligand; 1 µM): 99%
N#CC1(c2ccccn2)CCN(Cc2cc(C(=O)N3CCCC3)c(=O)n3ccccc23)CC1 — remaining binding (cell-free assay, competition with immobilised ligand; 1 µM): 97%
CN(c1nccc(-c2cnn3ncccc23)n1)C1CC1 — remaining binding (binding; 1 µM): 100%
O=C(Nc1cccnn1)N1CC(C/C=C/c2cncc(Oc3ccc(C(F)(F)F)cn3)n2)C1 — remaining binding (cell-free assay, competition with immobilised ligand; 1 µM): 100%
COc1cnc(Nc2cccc(S(N)(=O)=O)c2)nc1N1CCN(c2ccccc2)C(=O)C1 — remaining binding (binding, competition with immobilised ligand; 1 µM): 100%
O=S(=O)(NC1CCC(c2cc(F)ccc2F)(S(=O)(=O)c2ccc(Cl)cc2)CC1)C(F)(F)F (stereo not shown) — remaining binding (cell-free assay, competition with immobilised ligand; 1 µM): 100%
c1cncc(-c2cccc(Nc3nccc(NC4CCCCC4)n3)c2)c1 — remaining binding (binding, competition with immobilised ligand; 10 µM): 20%
COc1ccnn2ncc(-c3ccnc(N(C)C)n3)c12 — remaining binding (binding; 1 µM): 100%
O=C(NCCCN1CCOCC1)c1ccc(Nc2ncc(Cl)c(-c3ccc(Cl)s3)n2)cc1 — remaining binding (binding, competition with immobilised ligand; 1 µM): 47%
C[C@H]1CCN(c2nccc(-c3cnn4ncccc34)n2)C1 — remaining binding (binding; 1 µM): 91%
FC(F)(F)Oc1cccc(-c2cnc3ccc(-c4ccncc4)nn23)c1 — remaining binding (binding, competition with immobilised ligand; 5 µM): 81%
CN(C)CC#Cc1ccc(OCCCc2sc(N3CCc4cccc(C(=O)Nc5nc6ccccc6s5)c4C3)nc2C(=O)O)c(F)c1 — remaining binding (cell-free assay, competition with immobilised ligand; 1 µM): 93%
CC1CCCN1c1nccc(-c2cnn3ncccc23)n1 (stereo not shown) — remaining binding (binding; 1 µM): 100%
COc1ccc2c(O[C@@H]3C[C@H]4C(=O)N[C@]5(C(=O)O)CC5/C=C\CCCCC[C@H](NC(=O)OC5CCCC5)C(=O)N4C3)cc(-c3csc(NC(=O)C(C)C)n3)nc2c1C (stereo partly shown) — remaining binding (cell-free assay, competition with immobilised ligand; 1 µM): 100%
c1cnn2ncc(-c3ccnc(N4CCC45COC5)n3)c2c1 — remaining binding (binding; 1 µM): 100%
